Assay results taken from ChEMBL document CHEMBL3861961, “Effects of Functional Groups and Sugar Composition of Quercetin Derivatives on Their Radical Scavenging Properties” (J Nat Prod, 2016).
Calls of active or inactive are those of the source. The rule behind the calls is not given here.

Experiments:
[1] = Antioxidant activity assessed as DPPH free radical scavenging activity by measuring remaining DPPH at 5 uM after 15 to 60 mins relative to trolox; type: functional
Procedure, shortened: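 DPPH 74 μM final in H2O/MeOH (5/3), mixed vigorously with sample (0.1 mM stock in MeOH; 5 μM final) and left standing. Absorbance at 545 nm read at 15, 30 and 60 min. Wells without compound served as negative controls. At least three replicates per compound and control.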

[2] = Antioxidant activity assessed as DPPH free radical scavenging activity at 5 uM after 15 to 60 mins in presence of CuSO4.5H2O; type: functional
Procedure, shortened: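 Samples (0.2 mM in MeOH) mixed 1:1 by volume with CuSO4·5H2O (0.4 mM in MeOH), held 1.5 h at room temperature. DPPH step: 74 μM DPPH final in H2O/MeOH (5/3), sample 5 μM final. Mixture left standing, then absorbance read at 545 nm after 15, 30 and 60 min. Wells without compound were negative controls. At least triplicate.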

[3] = Antioxidant activity assessed as DPPH free radical scavenging activity by measuring decrease in signal intensity at 0.015 mmol measured after 30 mins in presence of 3-Omethylquercetin by 13C-NMR spectroscopy

| Structure (SMILES) | Activity [1] | Activity [2] | Activity [3] |
| --- | --- | --- | --- |
| O=c1c(O[C@@H]2O[C@H](CO)[C@H](O)[C@H](O)[C@H]2O)c(-c2ccc(O)c(O)c2)oc2cc(O)cc(O)c12 | < 70% | Active | – |
| COc1cc(O)cc2oc(-c3ccc(O)c(O)c3)c(O)c(=O)c12 | < 70% | Active | – |
| O=c1c(O)c(-c2ccc(O)c(O)c2)oc2cc(O)cc(O)c12 | < 70% | Active | – |
| O=C(O[C@H]1[C@H](Oc2c(-c3ccc(O)c(O)c3)oc3cc(O)cc(O)c3c2=O)O[C@H](CO)[C@@H](O)[C@@H]1O)c1cc(O)c(O)c(O)c1 | – | < 35% | – |
| COc1cc(-c2oc3cc(O)cc(O)c3c(=O)c2O[C@@H]2O[C@H](CO)[C@@H](O)[C@H](O)[C@H]2O)ccc1O | – | Active | – |
| COc1cc(O)cc2oc(-c3ccc(O)c(O)c3)c(O[C@@H]3O[C@H](CO)[C@@H](O)[C@H](O)[C@H]3O)c(=O)c12 | < 70% | Active | – |
| O=C(O[C@H]1[C@H](O)[C@@H](O)[C@H](Oc2c(-c3ccc(O)c(O)c3)oc3cc(O)cc(O)c3c2=O)O[C@@H]1CO)c1cc(O)c(O)c(O)c1 | – | < 35% | – |
| COc1cc(-c2oc3cc(O)cc(O)c3c(=O)c2O[C@@H]2O[C@H](CO)[C@H](O)[C@H](O)[C@H]2O)ccc1O | – | Active | – |
| COc1cc(O)cc2oc(-c3ccc(O)c(O)c3)c(O[C@@H]3O[C@H](CO)[C@H](O)[C@H](O)[C@H]3O)c(=O)c12 | < 70% | Active | – |
| O=c1c(O[C@@H]2O[C@H](CO)[C@@H](O)[C@H](O)[C@H]2O)c(-c2ccc(O)c(O)c2)oc2cc(O)cc(O)c12 | < 70% | Active | – |
| COc1ccc(-c2oc3cc(O)cc(O)c3c(=O)c2O)cc1O | – | Active | – |
| COC(=O)c1cc(O)c(O)c(O)c1 | – | – | Active |
| O=C(O[C@@H]1[C@@H](O)[C@H](Oc2c(-c3ccc(O)c(O)c3)oc3cc(O)cc(O)c3c2=O)O[C@H](CO)[C@H]1O)c1cc(O)c(O)c(O)c1 | – | < 35% | – |
| O=C(OC[C@H]1O[C@@H](Oc2c(-c3ccc(O)c(O)c3)oc3cc(O)cc(O)c3c2=O)[C@H](O)[C@@H](O)[C@@H]1O)c1cc(O)c(O)c(O)c1 | – | < 35% | – |
| COc1cc(-c2oc3cc(O)cc(O)c3c(=O)c2O)ccc1O | – | Active | – |
| O=C(O[C@H]1[C@H](Oc2c(-c3ccc(O)c(O)c3)oc3cc(O)cc(O)c3c2=O)O[C@H](CO)[C@@H](O)[C@@H]1OC(=O)c1cc(O)c(O)c(O)c1)c1cc(O)c(O)c(O)c1 | – | < 35% | – |
| COc1c(-c2ccc(O)c(O)c2)oc2cc(O)cc(O)c2c1=O | < 70% | Active | – |
